Results taken from ChEMBL document CHEMBL4007452, “Discovery of an Orally Selective Inhibitor of Signal Transducer and Activator of Transcription 3 Using Advanced Multiple Ligand Simultaneous Docking” (J Med Chem, 2017).
The source made the active and inactive calls. No cut-off for these calls is given here.

Tests used:
[1] = molecular target: Signal transducer and activator of transcription 3 (Homo sapiens, UniProt P40763); assay: Binding affinity to fluorescently labeled STAT3 (unknown origin) by MST-analysis
Signal transducer and activator of transcription 3, sequence (P40763 whole entry): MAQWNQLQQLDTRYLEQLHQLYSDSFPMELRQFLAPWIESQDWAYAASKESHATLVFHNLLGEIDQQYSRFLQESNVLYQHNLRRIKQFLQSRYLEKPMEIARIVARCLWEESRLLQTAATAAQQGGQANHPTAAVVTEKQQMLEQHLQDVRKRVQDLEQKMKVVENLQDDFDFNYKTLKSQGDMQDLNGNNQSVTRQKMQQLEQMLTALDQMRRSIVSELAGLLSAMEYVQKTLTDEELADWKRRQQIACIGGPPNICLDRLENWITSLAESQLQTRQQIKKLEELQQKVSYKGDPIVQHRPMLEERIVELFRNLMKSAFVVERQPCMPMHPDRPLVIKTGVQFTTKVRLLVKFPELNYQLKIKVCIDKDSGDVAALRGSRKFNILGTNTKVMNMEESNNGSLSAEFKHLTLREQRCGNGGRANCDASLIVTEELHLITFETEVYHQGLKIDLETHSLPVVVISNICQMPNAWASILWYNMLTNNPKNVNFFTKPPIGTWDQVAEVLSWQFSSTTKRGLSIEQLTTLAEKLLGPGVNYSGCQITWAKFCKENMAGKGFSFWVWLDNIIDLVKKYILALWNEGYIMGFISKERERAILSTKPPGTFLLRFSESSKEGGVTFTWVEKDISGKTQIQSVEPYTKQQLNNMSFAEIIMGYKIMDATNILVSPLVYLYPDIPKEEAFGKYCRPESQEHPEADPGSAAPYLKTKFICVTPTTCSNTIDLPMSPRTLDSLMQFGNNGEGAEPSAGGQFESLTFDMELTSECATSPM
Outline: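 Labeled STAT3 protein held constant at 10-20 nM, titrated against up to 16 serial dilutions of unlabeled inhibitor. […] Protein was dye-labeled and freed of excess dye within 45 min. Equal volumes were mixed, loaded into glass capillaries and read by microscale thermophoresis.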

[2] = molecular target: T1, Signal transducer and activator of transcription 1-alpha/beta (Homo sapiens) (UniProt P42224); assay: Inhibition of STAT1 in human MDA-MB-231 cells assessed as reduction in STAT1 phosphorylation at Y701 site at 2.5 to 10 uM after 12 hrs by immunoblot analysis; assay type: cell-based
T1 sequence (whole entry): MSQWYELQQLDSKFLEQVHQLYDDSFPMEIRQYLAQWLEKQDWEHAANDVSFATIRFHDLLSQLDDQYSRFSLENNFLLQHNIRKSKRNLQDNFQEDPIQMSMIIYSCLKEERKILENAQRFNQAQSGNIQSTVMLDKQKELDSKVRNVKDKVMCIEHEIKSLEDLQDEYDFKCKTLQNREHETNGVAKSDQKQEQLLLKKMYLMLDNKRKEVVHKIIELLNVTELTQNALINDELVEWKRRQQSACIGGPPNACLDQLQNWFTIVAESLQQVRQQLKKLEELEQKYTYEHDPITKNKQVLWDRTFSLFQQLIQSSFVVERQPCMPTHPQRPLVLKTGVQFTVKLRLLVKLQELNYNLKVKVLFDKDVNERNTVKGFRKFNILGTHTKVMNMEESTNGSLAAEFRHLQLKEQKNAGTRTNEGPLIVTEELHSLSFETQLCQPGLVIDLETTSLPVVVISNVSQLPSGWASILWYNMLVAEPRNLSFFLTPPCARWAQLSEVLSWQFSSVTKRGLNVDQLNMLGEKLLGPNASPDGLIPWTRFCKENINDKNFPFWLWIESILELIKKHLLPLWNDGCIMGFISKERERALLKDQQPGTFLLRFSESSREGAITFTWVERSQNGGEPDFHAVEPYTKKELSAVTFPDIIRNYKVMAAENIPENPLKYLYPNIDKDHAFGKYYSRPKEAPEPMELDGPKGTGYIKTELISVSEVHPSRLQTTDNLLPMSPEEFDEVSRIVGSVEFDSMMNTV

[3] = molecular target: T1, Signal transducer and activator of transcription 1-alpha/beta (Homo sapiens); assay: Inhibition of STAT1 in human MDA-MB-231 cells assessed as reduction in IFN-gamma-induced STAT1-STAT1 DNA binding activity at 2.5 to 10 uM preincubated for 2 hrs followed by IFN-gamma stimulation measured after 30 mins by EMSA; assay type: cell-based
Outline: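 Serum-starved MDA-MB-231 cells were preincubated with compound, stimulated with IFN-γ 50 ng/mL, and then nuclear extracts were taken for EMSA with biotin-labeled probe.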

[4] = test system: MDA-MB-231; assay: Induction of apoptosis in human MDA-MB-231 cells assessed as increase in cleaved caspase level at 2.5 to 5 uM after 12 hrs by immunoblot analysis; assay type: functional, cell-based
Outline: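 MDA-MB-231 cells at 60–80% confluence were treated 12 h with 10% FBS at 2.5-10 µM or 2.5-5 µM, against a DMSO control. Whole-cell lysates were immunoblotted, with bands quantified as percent of control.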

[5] = test system: Mus musculus; assay: Toxicity in BALB/c nude mouse xenografted with human MDA-MB-231 cells assessed as heart damage at 2.5 to 10 mg/kg, po qd administered for 32 days by H&E staining based light microscopy; assay type: organism-based; conditions: in vivo, 768 h
Outline: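 6-week-old female athymic SPF BALB/c nude mice received 5 x 10^6 MDA-MB-231 cells s.c. in the flank. Oral treatment began once tumors reached about 100 mm3, with 8 mice per group and a saline vehicle control. […] Treatment lasted 32 days. Heart, liver, spleen, lung and kidney were fixed 48 h in 10% neutral-buffered formaldehyde, paraffin-embedded, cut at 5 µm, H&E-stained and examined by light microscopy.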

[6] = test system: Mus musculus; assay: Effect on total STAT3 level in BALB/c nude mouse xenografted with human MDA-MB-231 at 2.5 to 10 mg/kg, po qd administered for 32 days by Western blot analysis; assay type: ADME, organism-based; conditions: in vivo, 768 h
Outline: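 Whole-cell lysates from MDA-MB-231 xenograft tumors of mice dosed orally at 2.5, 5 or 10 mg/kg were immunoblotted for P-STAT3(Y705), T-STAT3 and GAPDH.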

[7] = Cmax in Sprague-Dawley rat plasma at 1 mg/kg, iv measured after 24 hrs by UPLC analysis; assay type: ADME, organism-based; set-up: dose 1 mg/kg, route intravenous
Outline: (§1)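 Rat plasma sampled from 2 min to 24 h after a single i.v. (1 mg/kg) or p.o. (10 mg/kg) dose. Parameters were derived from the concentration-time profiles. The bioanalytical method was validated to FDA guidelines for selectivity, linearity, LLOQ, accuracy, precision, recovery, matrix effect and stability.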

[8] = AUC (0 to infinity) in Sprague-Dawley rat plasma at 1 mg/kg, iv measured after 24 hrs by UPLC analysis; assay type: ADME, organism-based; set-up: dose 1 mg/kg, time infinity, route intravenous; outline: as §1
[9] = Apparent volume of distribution in Sprague-Dawley rat plasma at 1 mg/kg, iv measured after 24 hrs by UPLC analysis; assay type: ADME, organism-based; conditions: read-out: Vz; outline: as §1
[10] = MRT (0 to infinity) in Sprague-Dawley rat plasma at 1 mg/kg, iv measured after 24 hrs by UPLC analysis; assay type: ADME, organism-based; outline: as §1
[11] = AUC (0 to infinity) in Sprague-Dawley rat plasma at 10 mg/kg, po measured after 24 hrs by UPLC analysis; assay type: ADME, organism-based; set-up: dose 10 mg/kg, route oral, time infinity; outline: as §1

**Q.** Which Ki [1] does the source give for `NS(=O)(=O)c1cccc2c1C(=O)C=C(Nc1ccccc1N1CCNCC1)C2=O` here?
**A.** 2420 nM

**Q.** What about the inhibition [2] of the same molecule?
**A.** inactive

**Q.** And the inhibition [3]?
**A.** inactive

**Q.** And the Activity [4]?
**A.** Active

**Q.** What about the Activity [5] of the same molecule?
**A.** Non-Toxic

**Q.** What about the Activity [6] of the same molecule?
**A.** Non-Toxic

**Q.** And the Cmax [7]?
**A.** 359 ng/mL

**Q.** And the AUC(0-inf) [8]?
**A.** 199 ng·h/mL

**Q.** What about the Vd [9] of the same molecule?
**A.** 4.94 L/kg

**Q.** What about the MRT inf [10] of the same molecule?
**A.** 42.6 min

**Q.** What about the AUC(0-inf) [11] of the same molecule?
**A.** 889 ng·h/mL
